Reference: ChEMBL document CHEMBL5058577, “EUbOPEN Chemogenomics Library 2 (Multiplex)” (2022)

Test system: Fibroblast
Experiment: Multiplex assay against human fibroblast
Type: toxicity, cell-based
In short: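 At seeding, live cells were stained with Hoechst33342, BioTracker Green Microtubule Cytoskeleton Dye, MitoTracker Red and Annexin V Alexa Fluor 680. After compound addition they were imaged on a CQ1 microscope at 37°C and 5% CO2, and CellPathfinder machine-learning gating sorted them into Hoechst high-intensity objects or normal cells, with normal cells further split into healthy, pyknosed or fragmented nuclei and pyknosed cells into mitotic or apoptotic. Tubulin, mitochondrial-mass and membrane-permeability phenotypes are given as per cents of cells with healthy nuclei.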

[1] = 12 h, 1 µM, compound concentration 1 uM, replicate 1
[2] = 12 h, 1 µM, compound concentration 1 uM, replicate 2
[3] = 12 h, 10 µM, compound concentration 10 uM, replicate 1
[4] = 12 h, 10 µM, compound concentration 10 uM, replicate 2
[5] = 24 h, 1 µM, compound concentration 1 uM, replicate 1
[6] = 24 h, 1 µM, compound concentration 1 uM, replicate 2
[7] = 24 h, 10 µM, compound concentration 10 uM, replicate 1
[8] = 24 h, 10 µM, compound concentration 10 uM, replicate 2
[9] = 48 h, 1 µM, compound concentration 1 uM, replicate 1
[10] = 48 h, 1 µM, compound concentration 1 uM, replicate 2
[11] = 48 h, 10 µM, compound concentration 10 uM, replicate 1
[12] = 48 h, 10 µM, compound concentration 10 uM, replicate 2

SMILES: CCCn1c(=O)c2[nH]c(C3CCCC3)nc2n(CCC)c1=O [1,3-DIPROPYL-8-CYCLOPENTYLXANTHINE [DPCPX]]
- Population Apoptotic (%) [1]: 38%
- Population Fragmented Nuclei (%) [1]: 10%
- Population Healthy Nuclei (%) [1]: 73%
- Population Hoechst High Intensity Objects (%) [1]: 3%
- Population Membrane Permeable-Phenotype (%) [1]: 0%
- Population Mitochondria Different-Phenotype (%) [1]: 1%
- Population Mitotic Cells (%) [1]: 61%
- Population Normal (%) [1]: 96%
- Population Pyknosed Nuclei (%) [1]: 15%
- Population Tubulin-Different-Phenotype (%) [1]: 29%
- Total Cell Count [1]: 175
- Population Apoptotic (%) [2]: 30%
- Population Fragmented Nuclei (%) [2]: 25%
- Population Healthy Nuclei (%) [2]: 46%
- Population Membrane Permeable-Phenotype (%) [2]: 1%
- Population Mitochondria Different-Phenotype (%) [2]: 10%
- Population Mitotic Cells (%) [2]: 69%
- Population Pyknosed Nuclei (%) [2]: 28%
- Population Tubulin-Different-Phenotype (%) [2]: 50%
- Total Cell Count [2]: 156
- Population Apoptotic (%) [3]: 58%
- Population Fragmented Nuclei (%) [3]: 18%
- Population Healthy Nuclei (%) [3]: 65%
- Population Hoechst High Intensity Objects (%) [3]: 3%
- Population Membrane Permeable-Phenotype (%) [3]: 0%
- Population Mitochondria Different-Phenotype (%) [3]: 10%
- Population Mitotic Cells (%) [3]: 41%
- Population Normal (%) [3]: 96%
- Population Pyknosed Nuclei (%) [3]: 17%
- Population Tubulin-Different-Phenotype (%) [3]: 47%
- Total Cell Count [3]: 104
- Population Apoptotic (%) [4]: 25%
- Population Fragmented Nuclei (%) [4]: 32%
- Population Healthy Nuclei (%) [4]: 47%
- Population Hoechst High Intensity Objects (%) [4]: 6%
- Population Membrane Permeable-Phenotype (%) [4]: 12%
- Population Mitochondria Different-Phenotype (%) [4]: 3%
- Population Mitotic Cells (%) [4]: 75%
- Population Normal (%) [4]: 93%
- Population Pyknosed Nuclei (%) [4]: 20%
- Population Tubulin-Different-Phenotype (%) [4]: 59%
- Total Cell Count [4]: 129
- Population Apoptotic (%) [5]: 50%
- Population Fragmented Nuclei (%) [5]: 13%
- Population Healthy Nuclei (%) [5]: 77%
- Population Hoechst High Intensity Objects (%) [5]: 2%
- Population Membrane Permeable-Phenotype (%) [5]: 0%
- Population Mitochondria Different-Phenotype (%) [5]: 2%
- Population Mitotic Cells (%) [5]: 50%
- Population Normal (%) [5]: 97%
- Population Pyknosed Nuclei (%) [5]: 9%
- Population Tubulin-Different-Phenotype (%) [5]: 30%
- Total Cell Count [5]: 177
- Population Apoptotic (%) [6]: 75%
- Population Fragmented Nuclei (%) [6]: 30%
- Population Healthy Nuclei (%) [6]: 48%
- Population Hoechst High Intensity Objects (%) [6]: 3%
- Population Membrane Permeable-Phenotype (%) [6]: 4%
- Population Mitochondria Different-Phenotype (%) [6]: 12%
- Population Mitotic Cells (%) [6]: 24%
- Population Normal (%) [6]: 96%
- Population Pyknosed Nuclei (%) [6]: 21%
- Population Tubulin-Different-Phenotype (%) [6]: 54%
- Total Cell Count [6]: 159
- Population Apoptotic (%) [7]: 63%
- Population Fragmented Nuclei (%) [7]: 17%
- Population Healthy Nuclei (%) [7]: 61%
- Population Hoechst High Intensity Objects (%) [7]: 3%
- Population Membrane Permeable-Phenotype (%) [7]: 6%
- Population Mitochondria Different-Phenotype (%) [7]: 9%
- Population Mitotic Cells (%) [7]: 36%
- Population Normal (%) [7]: 96%
- Population Pyknosed Nuclei (%) [7]: 22%
- Population Tubulin-Different-Phenotype (%) [7]: 49%
- Total Cell Count [7]: 104
- Population Apoptotic (%) [8]: 20%
- Population Fragmented Nuclei (%) [8]: 35%
- Population Healthy Nuclei (%) [8]: 40%
- Population Hoechst High Intensity Objects (%) [8]: 6%
- Population Membrane Permeable-Phenotype (%) [8]: 8%
- Population Mitochondria Different-Phenotype (%) [8]: 4%
- Population Mitotic Cells (%) [8]: 79%
- Population Normal (%) [8]: 93%
- Population Pyknosed Nuclei (%) [8]: 24%
- Population Tubulin-Different-Phenotype (%) [8]: 63%
- Total Cell Count [8]: 125
- Population Apoptotic (%) [9]: 72%
- Population Fragmented Nuclei (%) [9]: 16%
- Population Healthy Nuclei (%) [9]: 70%
- Population Hoechst High Intensity Objects (%) [9]: 2%
- Population Membrane Permeable-Phenotype (%) [9]: 0%
- Population Mitochondria Different-Phenotype (%) [9]: 1%
- Population Mitotic Cells (%) [9]: 27%
- Population Normal (%) [9]: 97%
- Population Pyknosed Nuclei (%) [9]: 12%
- Population Tubulin-Different-Phenotype (%) [9]: 35%
- Total Cell Count [9]: 182
- Population Apoptotic (%) [10]: 47%
- Population Fragmented Nuclei (%) [10]: 39%
- Population Healthy Nuclei (%) [10]: 48%
- Population Hoechst High Intensity Objects (%) [10]: 7%
- Population Membrane Permeable-Phenotype (%) [10]: 5%
- Population Mitochondria Different-Phenotype (%) [10]: 12%
- Population Mitotic Cells (%) [10]: 52%
- Population Normal (%) [10]: 92%
- Population Tubulin-Different-Phenotype (%) [10]: 55%
- Total Cell Count [10]: 170
- Population Apoptotic (%) [11]: 57%
- Population Fragmented Nuclei (%) [11]: 24%
- Population Healthy Nuclei (%) [11]: 55%
- Population Hoechst High Intensity Objects (%) [11]: 3%
- Population Membrane Permeable-Phenotype (%) [11]: 1%
- Population Mitochondria Different-Phenotype (%) [11]: 13%
- Population Mitotic Cells (%) [11]: 42%
- Population Normal (%) [11]: 96%
- Population Pyknosed Nuclei (%) [11]: 20%
- Population Tubulin-Different-Phenotype (%) [11]: 50%
- Total Cell Count [11]: 98
- Population Apoptotic (%) [12]: 50%
- Population Fragmented Nuclei (%) [12]: 43%
- Population Healthy Nuclei (%) [12]: 45%
- Population Hoechst High Intensity Objects (%) [12]: 2%
- Population Membrane Permeable-Phenotype (%) [12]: 16%
- Population Mitochondria Different-Phenotype (%) [12]: 8%
- Population Mitotic Cells (%) [12]: 50%
- Population Normal (%) [12]: 97%
- Population Pyknosed Nuclei (%) [12]: 10%
- Population Tubulin-Different-Phenotype (%) [12]: 78%
- Total Cell Count [12]: 136
